Test results: ChEMBL document CHEMBL1140898, “Targeting the fatty acid biosynthesis enzyme, beta-ketoacyl-acyl carrier protein synthase III (PfKASIII), in the identification of novel antimalarial agents” (J Med Chem, 2009)

Columns and labels:
[1] = Inhibition of Plasmodium falciparum KAS3 expressed in Escherichia coli assessed as transfer of [1-14C]acetyl-CoA to [1-14C]acetyl-ACP
Method in brief: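 Recombinant 6xHIS-tagged P. falciparum KASIII and 6xHIS-ACP expressed in E. coli and purified. Radiometric filter assay of [1-14C]-acetyl-CoA transfer to ACP, 25 min at 37 °C, quenched with 10% TCA. Product captured on P81 cellulose filters, washed with TCA and counted by scintillation. […] IC50 by variable-slope nonlinear regression, curves accepted at R2 >0.80.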

Plasmodium falciparum [2] = experiment: Antimalarial activity against […] by [3H]hypoxanthine uptake; assay type: functional, organism-based
Plasmodium falciparum [3] = experiment: Antimalarial activity against […] by [3H]hypoxanthine uptake; assay type: functional, organism-based
Plasmodium falciparum [4] = experiment: Antimalarial activity against Plasmodium falciparum TM91C235 by [3H]hypoxanthine uptake; assay type: functional, organism-based
[5] = Cytotoxicity against mouse J774.G8 cells after 72 hrs by MTS assay; assay type: cell-based
Method in brief: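 Murine J774 macrophage subclone G8 grown in DMEM with 10% fetal calf serum, 2 mM L-glutamine, 50 μg/mL gentamicin, 5% CO2, 37 °C. Seeded at 1 × 10^4 cells/well and left 24 h. Compound dilutions in medium or vehicle added, then 72 h exposure. MTS tetrazolium added for 1–2 h at 37 °C, OD read at 490 nm. Vehicle control values subtracted.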

[6] = Therapeutic index, ratio of IC50 for mice (Mus musculus) J774.G8 cells to IC50 for chloroquine-resistant Plasmodium falciparum W2; details: J774.G8 cells versus Plasmodium falciparum W2

Compound | IC50 [1] [µM] | IC50 (Plasmodium falciparum [2]) [µM] | IC50 (Plasmodium falciparum [3]) [µM] | IC50 (Plasmodium falciparum [4]) [µM] | IC50 [5] [µM] | selectivity ratio [6]
Oc1ccccc1SSc1ccccc1O | 1.9 | 15 | 14.9 |  |  | 
O=[N+]([O-])c1c(Cl)sc(Cl)c1S(=O)(=O)Nc1ccc(C(F)(F)F)cc1 | 0.28 | 16.4 | 15.4 |  |  | 
Nc1ccc(S(=O)(=O)c2cc(O)ccc2O)cc1 | 63.8 | 3.6 | 0.79 | 5.3 | > 1890 | > 472
Cc1ccc(S(=O)(=O)c2ccccc2)cc1 | 158 | 68.9 | 35.7 | 112 | 134 | 1.9
Cc1cc(O)c(O)c(S(=O)(=O)c2ccc(N)cc2)c1 | 27.2 | 23.6 | 19.7 | 3.4 | 27.6 | 1.2
Cc1ccc(S(=O)(=O)c2cc(O)ccc2O)cc1 | 193 | 64.3 | 37.8 | 60.5 | > 1890 | > 29.6
Cc1ccc(S(=O)(=O)c2ccc3ccccc3c2)cc1 | 53.7 | > 230 | > 230 | > 230 | > 1770 | 
c1ccc(SSc2ccccc2)cc1 | 0.65 | 6.7 | 5 |  | 124 | 12.4
O=C(O)c1ccc(NS(=O)(=O)c2ccccc2)cc1O | 5 | > 12.7 | > 12.7 |  | > 2540 | 
Oc1ccc2ccccc2c1SSc1c(O)ccc2ccccc12 | 0.13 | 6.6 | 7.2 |  | > 1430 | > 204
Clc1ccc(SSSc2ccc(Cl)cc2)cc1 | 0.63 | 2.1 | 2.5 |  |  | 
Oc1ccc(Cl)cc1SSSc1cc(Cl)ccc1O | 0.53 | 1.4 | 2.3 |  |  | 
O=S(=O)(Nc1cccc(Cl)c1)c1ccccc1 | 195 | > 49.9 | > 49.9 |  | 31.3 | < 0.62
O=S(=O)(Nc1ccc(C(F)(F)F)cc1)c1cc(Cl)sc1Cl | 2.2 | > 49.9 | > 49.9 |  |  | 
C/C=C/CCCCCCCC(=O)NS(=O)(=O)c1ccc(N)cc1 | > 1000 | > 49.9 | > 49.9 |  |  | 
Oc1ccc(S)cc1Cl | 2.8 | 4.7 | 5.2 |  |  | 
Oc1ccc(Sc2ccc(O)cc2O)c(O)c1 | 10.8 | > 49.9 | > 49.9 |  |  | 
O=S(=O)(c1ccc(O)cc1)c1cc(Cl)ccc1O | 115 | 45.7 | 38.6 | 80.8 | 107 | 2.3
Nc1ncc(S(=O)(=O)c2ccc(NO)cc2)s1 | 22 | > 55.3 | 0.3 | > 55.3 |  | 
CCOC(=O)c1cnccc1C | 4.9 | > 49.9 | > 49.9 |  |  | 
CC(CN)CCC(C)(O)C(N)=O (stereo unspecified) | 0.24 | 14.6 | 24.7 |  |  | 
C/C(=C/C(=O)OC(C)c1ccccc1)OP1(=O)OC(C)C(C)O1 (stereo unspecified) | 25.8 | > 49.9 | 20.4 |  |  | 

Compound | IC50 [1] [µM] | IC50 (Plasmodium falciparum [2]) [µM] | IC50 (Plasmodium falciparum [3]) [µM] | IC50 (Plasmodium falciparum [4]) [µM] | IC50 [5] [µM] | selectivity ratio [6]
COc1ccc(C(=O)CSS(=O)(=O)c2ccccc2)cc1 | 1.5 | 22.5 | 22.5 |  |  | 
Cc1cccc(C)c1/C=C/S(=O)(=O)c1ccccc1 | 448 | > 50.1 | > 50.1 |  | 706 | < 14
CC(C)(C)S(=O)(=O)CC(=O)c1ccc(Cl)cc1Cl | 62.9 | 84.1 | 45.3 | > 204 | > 1620 | > 19.3
CCCCS(=O)(=O)CCOC(=O)c1ccc([N+](=O)[O-])cc1 | 0.32 | > 41.2 | > 41.2 |  | 33.6 | < 0.83
O=S(=O)(c1cccc(S(=O)(=O)c2cc(O)ccc2O)c1)c1cc(O)ccc1O | 38.2 | 7.1 | 26 | 4.5 | > 1180 | > 169
C/C(=C/c1ccccc1)S(=O)(=O)c1ccccc1 | 165 | > 50.1 | 28 |  | 205 | < 4.1
Nc1ccc(S(=O)(=O)c2cc(O)c3ccccc3c2O)c(Cl)c1 | 0.13 | 5.5 | 0.01 |  |  | 
CC(C)c1ccc(S(=O)(=O)c2ccc(C(C)C)cc2)cc1 | 22.5 | 23.5 | 18.5 | 32.7 | 7.3 | 0.3
Cc1ccc(S/C=C/S(=O)(=O)Cc2ccccc2)cc1 | 0.52 | 5.8 | 3 |  | 0.85 | 0.15
O=[N+]([O-])c1cc(S(=O)(=O)Nc2cc(C(F)(F)F)cc(C(F)(F)F)c2)sc1Nc1cc(C(F)(F)F)cc(C(F)(F)F)c1 | 5.2 | 11.4 | 10.3 |  |  | 
O=c1ss/c(=N\c2ccccc2)n1-c1ccccc1 | 0.5 | 8 | 8 |  |  | 
Cc1ccc(SSSc2ccc(C)cc2)cc1 | 1.4 | 1.4 | 1.5 |  |  | 
Cc1ccc(S(=O)(=O)c2cc(O)c3ccccc3c2O)cc1 | 0.38 | 3.2 | 3.6 |  | > 3180 | > 1060
Oc1ccc(Cl)cc1SSc1cc(Cl)ccc1O | 0.14 | 12 | 12.4 |  |  | 
Oc1c(Cl)cc(SSc2cc(Cl)c(O)c(Cl)c2Cl)c(Cl)c1Cl | 0.24 | 5.5 | 3.9 |  |  | 
O=C(CN1CCN(c2ccc(CO)c(Br)c2)CC1)c1ccc([N+](=O)[O-])o1 | 3.2 | 8.9 | 8.9 |  |  | 
NC1CCC(S(=O)(=O)c2cc(O)c3ccccc3c2O)CC1 (stereo unspecified) | 0.44 | 20.4 | 3.9 |  | 105 | 5.3
CC(=O)Nc1ccc(S(=O)(=O)c2ccc(NC(=O)c3ccccc3O)cc2)cc1 | 48.1 | 20.7 | 29.2 | 31.7 | > 1620 | > 77
Nc1nc(O)c2cc(S(=O)(=O)c3ccc4ccccc4c3)ccc2n1 | 18.3 | 1.2 | 0.43 | 1.4 | > 2850 | > 2850
Oc1ccc(Cl)cc1Sc1cc(Cl)ccc1O [FENTICLOR] | 3.1 | 21.5 | 20.5 |  |  | 
COc1ncnc(NS(=O)(=O)c2ccc(N)cc2)c1OC [SULFADOXINE] | > 1000 | 6.1 | 0.04 |  | > 1610 | > 269
C=C/C(C)=C/[C@@]1(C)SC(=O)C(C)=C1O [THIOLACTOMYCIN] | > 330 | 50 | 50 |  |  | 
